Source: ChEMBL document CHEMBL1122796, “Synthesis and antihypertensive activity of 6,7-disubstituted trans-4-amino-3,4-dihydro-2,2-dimethyl-2H-1-benzopyran-3-ols” (1984)

What was measured:
Type in all cases: functional
Rattus norvegicus [1] = experiment: Compound was evaluated for oral antihypertensive activity in spontaneously hypertensive rats at 0.3 mg/kg peroral administration
How it was run: (§1)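 Conscious spontaneously hypertensive rats (Okamoto-derived, 14-24 weeks old, systolic BP ≥180 mmHg), usually six per compound. Dosed orally by needle into the esophagus as a solution or suspension in 1% w/v methylcellulose; doses as free base. Systolic BP measured by tail cuff, restrained at 33.5 ± 0.5 °C, each reading a mean of ≥6 recordings, predose and at 1-6 h.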

Rattus norvegicus [2] = experiment: Compound was evaluated for oral antihypertensive activity in spontaneously hypertensive rats at 1 mg/kg peroral administration; how it was run: as §1
Rattus norvegicus [3] = experiment: Compound was evaluated for oral antihypertensive activity in spontaneously hypertensive rats at 10 mg/kg peroral administration; how it was run: as §1
Rattus norvegicus [4] = experiment: Compound was evaluated for oral antihypertensive activity in spontaneously hypertensive rats at 3 mg/kg peroral administration; how it was run: as §1
Rattus norvegicus [5] = experiment: Compound was evaluated for oral antihypertensive activity in spontaneously hypertensive rats at 0.1 mg/kg peroral administration; how it was run: as §1
Rattus norvegicus [6] = experiment: Compound was evaluated for oral antihypertensive activity in spontaneously hypertensive rats at 0.03 mg/kg peroral administration; how it was run: as §1
Rattus norvegicus [7] = experiment: Compound was evaluated for oral antihypertensive activity in spontaneously hypertensive rats at 0.01 mg/kg peroral administration; how it was run: as §1
Rattus norvegicus [8] = experiment: Compound was evaluated for antihypertensive activity in deoxy-corticosterone acetate (DOCA) treated hypertensive rats at 0.3 mg/kg peroral administration; details: route oral
Rattus norvegicus [9] = experiment: Compound was evaluated for antihypertensive activity in deoxy-corticosterone acetate (DOCA) treated hypertensive rats at 1 mg/kg peroral administration; details: route oral
Rattus norvegicus [10] = experiment: Compound was evaluated for oral antihypertensive activity in spontaneously hypertensive rats at 100 mg/kg peroral administration; how it was run: as §1
Rattus norvegicus [11] = experiment: Compound was evaluated for antihypertensive activity in deoxy-corticosterone acetate (DOCA) treated hypertensive rats at 10 mg/kg peroral administration; details: route oral
Rattus norvegicus [12] = experiment: Compound was evaluated for antihypertensive activity in deoxy-corticosterone acetate (DOCA) treated hypertensive rats at 100 mg/kg peroral administration; details: route oral
Rattus norvegicus [13] = experiment: Compound was evaluated for antihypertensive activity in deoxy-corticosterone acetate (DOCA) treated hypertensive rats at 3 mg/kg peroral administration; details: route oral

`CC(=O)Nc1cc2c(cc1C(N)=O)[C@@H](N1CCCCC1)[C@H](O)C(C)(C)O2` was tested, and the “Max fall in blood pressure” value (Rattus norvegicus [1]) was 34 mmHg and the “Max fall in blood pressure” value (Rattus norvegicus [2]) was 50 mmHg.

`CC(=O)Nc1cc2c(cc1[N+](=O)[O-])OC(C)(C)[C@@H](O)[C@@H]2N1CCCCC1` was tested, and the “Max fall in blood pressure” value (Rattus norvegicus [3]) was 89 mmHg and the “Max fall in blood pressure” value (Rattus norvegicus [4]) was 44 mmHg.

`CC1(C)Oc2cc(N)c([N+](=O)[O-])cc2[C@@H](N2CCCCC2)[C@@H]1O` was tested, and the “Max fall in blood pressure” value (Rattus norvegicus [5]) was 110 mmHg, the “Max fall in blood pressure” value (Rattus norvegicus [6]) was 71 mmHg and the “Max fall in blood pressure” value (Rattus norvegicus [1]) was 111 mmHg. For the same compound, the “Max fall in blood pressure” value (Rattus norvegicus [7]) was 14 mmHg.

In the case of `CC1(C)Oc2cc([N+](=O)[O-])c(N)cc2[C@@H](N2CCCCC2)[C@@H]1O`, the “Max fall in blood pressure” value (Rattus norvegicus [1]) is reported as 42 mmHg and the “Max fall in blood pressure” value (Rattus norvegicus [2]) is reported as 67 mmHg.

With `CC(=O)Nc1cc2c(cc1C#N)[C@@H](N1CCCC1)[C@H](O)C(C)(C)O2` the “Max fall in blood pressure” value (Rattus norvegicus [5]) was 36 mmHg and the “Max fall in blood pressure” value (Rattus norvegicus [1]) was 149 mmHg.

With `CC(=O)Nc1cc2c(cc1[N+](=O)[O-])OC(C)(C)[C@@H](O)[C@@H]2N1CCCC1` the “Max fall in blood pressure” value (Rattus norvegicus [3]) was 99 mmHg and the “Max fall in blood pressure” value (Rattus norvegicus [4]) was 25 mmHg.

With `CC1(C)Oc2cc([N+](=O)[O-])c(N)cc2[C@@H](N2CCCC2)[C@@H]1O` the “Max fall in blood pressure” value (Rattus norvegicus [5]) was 22 mmHg, the “Max fall in blood pressure” value (Rattus norvegicus [1]) was 83 mmHg and the “Max fall in blood pressure” value (Rattus norvegicus [2]) was 71 mmHg.

In the case of `CC1(C)Oc2ccc(C#N)cc2C(N2CCCC2)[C@@H]1O.CS(=O)(=O)O` (some centres not stated), the “Max fall in blood pressure” value (Rattus norvegicus [1]) is reported as 41 mmHg, the “Max fall in blood pressure” value (Rattus norvegicus [2]) is reported as 61 mmHg and the “Max fall in blood pressure” value (Rattus norvegicus [8]) is reported as 15 mmHg. For the same compound, the “Max fall in blood pressure” value (Rattus norvegicus [9]) was 43 mmHg.

In the case of `CC1(C)Oc2cc(N)c(C#N)cc2[C@@H](N2CCCC2)[C@@H]1O`, the “Max fall in blood pressure” value (Rattus norvegicus [5]) is reported as 54 mmHg, the “Max fall in blood pressure” value (Rattus norvegicus [6]) is reported as 40 mmHg and the “Max fall in blood pressure” value (Rattus norvegicus [1]) is reported as 115 mmHg.

With `CC(=O)Nc1cc2c(cc1[N+](=O)[O-])[C@@H](N1CCCCC1)[C@H](O)C(C)(C)O2` the “Max fall in blood pressure” value (Rattus norvegicus [5]) was 78 mmHg and the “Max fall in blood pressure” value (Rattus norvegicus [1]) was 108 mmHg.

With `CC1(C)Oc2cc(N)c([N+](=O)[O-])cc2[C@@H](N2CCCC2)[C@@H]1O` the “Max fall in blood pressure” value (Rattus norvegicus [5]) was 122 mmHg and the “Max fall in blood pressure” value (Rattus norvegicus [6]) was 47 mmHg.

`CC1(C)Oc2ccc(N)cc2C(N2CCCC2)[C@@H]1O.CS(=O)(=O)O` (some centres not stated) was tested, and the Max fall in blood pressure (Rattus norvegicus [3]) was -10 mmHg and the “Max fall in blood pressure” value (Rattus norvegicus [9]) was 6 mmHg.

With `CC1(C)Oc2ccc([N+](=O)[O-])cc2C(N2CCCC2)[C@@H]1O.Cl` (some centres not stated) the “Max fall in blood pressure” value (Rattus norvegicus [1]) was 32 mmHg, the “Max fall in blood pressure” value (Rattus norvegicus [2]) was 52 mmHg and the “Max fall in blood pressure” value (Rattus norvegicus [9]) was 52 mmHg.

`CC(=O)Nc1ccc2c(c1)C(N1CCCCC1)[C@H](O)C(C)(C)O2.Cl` (some centres not stated) was tested, and the “Max fall in blood pressure” value (Rattus norvegicus [10]) was 42 mmHg, the “Max fall in blood pressure” value (Rattus norvegicus [3]) was 19 mmHg and the “Max fall in blood pressure” value (Rattus norvegicus [11]) was 6 mmHg. For the same compound, the “Max fall in blood pressure” value (Rattus norvegicus [12]) was 4 mmHg.

For `CC1(C)Oc2cc([N+](=O)[O-])ccc2C(N2CCCC2)[C@@H]1O.Cl` (some centres not stated), the “Max fall in blood pressure” value (Rattus norvegicus [1]) was 17 mmHg, the “Max fall in blood pressure” value (Rattus norvegicus [2]) was 83 mmHg and the “Max fall in blood pressure” value (Rattus norvegicus [13]) was 90 mmHg. For the same compound, the “Max fall in blood pressure” value (Rattus norvegicus [9]) was 44 mmHg.

For `CC1(C)Oc2ccc(C(N)=O)cc2C(N2CCCCC2)[C@@H]1O.Cl` (some centres not stated), the “Max fall in blood pressure” value (Rattus norvegicus [3]) was 109 mmHg, the “Max fall in blood pressure” value (Rattus norvegicus [4]) was 76 mmHg and the “Max fall in blood pressure” value (Rattus norvegicus [2]) was 24 mmHg. For the same compound, the “Max fall in blood pressure” value (Rattus norvegicus [9]) was 9 mmHg.

For `Cl.NNc1nncc2ccccc12` [HYDRALAZINE HYDROCHLORIDE], the “Max fall in blood pressure” value (Rattus norvegicus [3]) was 89 mmHg, the “Max fall in blood pressure” value (Rattus norvegicus [4]) was 51 mmHg and the “Max fall in blood pressure” value (Rattus norvegicus [2]) was 42 mmHg. The “Max fall in blood pressure” value (Rattus norvegicus [13]) was 65 mmHg, the “Max fall in blood pressure” value (Rattus norvegicus [11]) was 113 mmHg and the “Max fall in blood pressure” value (Rattus norvegicus [9]) was 32 mmHg.

In the case of `COC(=O)C1=C(C)NC(C)=C(C(=O)OC)C1c1ccccc1[N+](=O)[O-]` [NIFEDIPINE], the “Max fall in blood pressure” value (Rattus norvegicus [4]) is reported as 62 mmHg, the “Max fall in blood pressure” value (Rattus norvegicus [1]) is reported as 13 mmHg and the “Max fall in blood pressure” value (Rattus norvegicus [2]) is reported as 30 mmHg. The “Max fall in blood pressure” value (Rattus norvegicus [13]) was 51 mmHg, the “Max fall in blood pressure” value (Rattus norvegicus [8]) was 20 mmHg and the “Max fall in blood pressure” value (Rattus norvegicus [9]) was 33 mmHg.
